How the values were obtained:
[1] = molecular target: T1, Serine/threonine-protein kinase Nek11 (Homo sapiens) (UniProt Q8NG66); test: Residual activity of NEK11 at 0.1 uM by microplate scintillation counting
T1 sequence (whole entry): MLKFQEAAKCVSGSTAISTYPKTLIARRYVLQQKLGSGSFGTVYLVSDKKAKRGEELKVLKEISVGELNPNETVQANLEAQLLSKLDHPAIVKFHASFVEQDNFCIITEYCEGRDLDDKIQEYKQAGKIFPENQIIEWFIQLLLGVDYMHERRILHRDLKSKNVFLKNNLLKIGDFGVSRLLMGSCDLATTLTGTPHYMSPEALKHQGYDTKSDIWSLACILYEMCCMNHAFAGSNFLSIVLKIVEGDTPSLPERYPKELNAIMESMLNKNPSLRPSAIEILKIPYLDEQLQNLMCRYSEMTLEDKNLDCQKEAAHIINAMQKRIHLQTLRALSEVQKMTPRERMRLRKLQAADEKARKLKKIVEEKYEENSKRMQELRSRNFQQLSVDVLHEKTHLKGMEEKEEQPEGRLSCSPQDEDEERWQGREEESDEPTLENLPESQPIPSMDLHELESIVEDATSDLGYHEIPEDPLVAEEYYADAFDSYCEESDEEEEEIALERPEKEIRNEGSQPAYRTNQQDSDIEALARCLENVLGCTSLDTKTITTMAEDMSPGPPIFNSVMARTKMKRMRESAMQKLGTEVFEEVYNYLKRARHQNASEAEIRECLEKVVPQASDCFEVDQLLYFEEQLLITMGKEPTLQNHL

[2] = molecular target: Mast/stem cell growth factor receptor Kit (Homo sapiens) (UniProt P10721); test: Residual activity of wild type KIT at 0.1 uM by microplate scintillation counting
Chain of Mast/stem cell growth factor receptor Kit (Homo sapiens) (P10721 whole entry, canonical isoform): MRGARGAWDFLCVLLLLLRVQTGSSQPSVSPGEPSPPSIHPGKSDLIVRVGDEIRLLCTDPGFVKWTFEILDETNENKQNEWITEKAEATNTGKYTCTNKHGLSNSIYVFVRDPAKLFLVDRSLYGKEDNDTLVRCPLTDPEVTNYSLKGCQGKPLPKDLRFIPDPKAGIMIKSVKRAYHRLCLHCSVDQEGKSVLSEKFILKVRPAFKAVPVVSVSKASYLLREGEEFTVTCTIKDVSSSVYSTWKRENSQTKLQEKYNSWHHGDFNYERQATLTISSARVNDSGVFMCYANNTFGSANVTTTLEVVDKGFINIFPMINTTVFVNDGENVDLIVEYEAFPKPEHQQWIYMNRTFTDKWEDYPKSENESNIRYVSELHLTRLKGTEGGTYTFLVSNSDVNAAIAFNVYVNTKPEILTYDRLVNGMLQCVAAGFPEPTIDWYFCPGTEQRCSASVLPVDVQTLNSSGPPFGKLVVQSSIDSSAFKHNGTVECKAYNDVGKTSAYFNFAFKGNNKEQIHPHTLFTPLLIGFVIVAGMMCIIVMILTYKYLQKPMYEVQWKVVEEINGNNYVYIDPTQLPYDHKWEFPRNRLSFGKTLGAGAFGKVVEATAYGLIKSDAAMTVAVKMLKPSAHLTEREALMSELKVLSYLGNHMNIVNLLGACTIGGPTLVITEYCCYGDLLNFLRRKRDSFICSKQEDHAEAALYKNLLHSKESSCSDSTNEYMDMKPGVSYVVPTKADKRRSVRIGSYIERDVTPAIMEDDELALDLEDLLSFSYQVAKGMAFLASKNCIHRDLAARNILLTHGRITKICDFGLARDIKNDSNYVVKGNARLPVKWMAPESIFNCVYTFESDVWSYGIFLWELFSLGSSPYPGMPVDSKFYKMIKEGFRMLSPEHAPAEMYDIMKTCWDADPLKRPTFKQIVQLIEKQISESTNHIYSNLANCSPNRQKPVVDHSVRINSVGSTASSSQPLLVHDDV

[3] = molecular target: Casein kinase I isoform gamma-1 (Homo sapiens) (UniProt Q9HCP0); test: Residual activity of CK1gamma1 at 0.1 uM by microplate scintillation counting
Chain of Casein kinase I isoform gamma-1 (Homo sapiens) (Q9HCP0 whole entry, looked up, canonical isoform): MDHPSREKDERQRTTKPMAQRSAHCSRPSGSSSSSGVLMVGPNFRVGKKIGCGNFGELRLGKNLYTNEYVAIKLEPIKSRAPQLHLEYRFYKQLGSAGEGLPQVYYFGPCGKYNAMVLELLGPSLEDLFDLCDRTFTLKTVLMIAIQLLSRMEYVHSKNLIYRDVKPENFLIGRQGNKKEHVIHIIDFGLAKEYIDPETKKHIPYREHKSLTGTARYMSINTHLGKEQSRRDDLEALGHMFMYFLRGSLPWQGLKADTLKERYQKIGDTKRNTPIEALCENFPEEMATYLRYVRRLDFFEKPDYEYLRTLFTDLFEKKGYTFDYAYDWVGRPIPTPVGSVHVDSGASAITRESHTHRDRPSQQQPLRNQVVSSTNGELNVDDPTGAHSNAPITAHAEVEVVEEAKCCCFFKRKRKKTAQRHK

[4] = molecular target: T2, G protein-coupled receptor kinase 3 (Homo sapiens) (UniProt P35626); test: Residual activity of GRK3 at 10 uM by microplate scintillation counting
T2 sequence (whole entry): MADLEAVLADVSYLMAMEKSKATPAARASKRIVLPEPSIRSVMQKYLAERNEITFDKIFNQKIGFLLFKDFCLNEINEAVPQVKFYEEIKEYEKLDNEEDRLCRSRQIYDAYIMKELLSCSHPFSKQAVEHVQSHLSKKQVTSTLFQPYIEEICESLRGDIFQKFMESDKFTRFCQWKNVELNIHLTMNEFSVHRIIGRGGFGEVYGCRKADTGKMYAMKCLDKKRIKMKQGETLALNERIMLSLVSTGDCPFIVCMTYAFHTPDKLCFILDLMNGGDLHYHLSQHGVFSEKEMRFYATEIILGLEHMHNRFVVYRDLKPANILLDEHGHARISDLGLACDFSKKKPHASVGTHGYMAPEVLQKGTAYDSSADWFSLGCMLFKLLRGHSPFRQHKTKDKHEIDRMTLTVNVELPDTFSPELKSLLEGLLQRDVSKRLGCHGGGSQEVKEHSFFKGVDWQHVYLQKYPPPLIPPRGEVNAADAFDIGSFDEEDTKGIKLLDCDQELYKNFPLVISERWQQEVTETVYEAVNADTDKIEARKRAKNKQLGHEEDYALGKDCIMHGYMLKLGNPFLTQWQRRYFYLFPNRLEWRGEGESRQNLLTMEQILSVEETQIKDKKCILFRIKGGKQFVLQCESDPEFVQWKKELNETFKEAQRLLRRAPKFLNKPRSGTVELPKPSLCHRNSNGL

[5] = molecular target: Interleukin-1 receptor-associated kinase 1 (Homo sapiens) (UniProt P51617); test: Residual activity of IRAKI at 10 uM by microplate scintillation counting
[6] = test system: Epidermal growth factor receptor (Homo sapiens), P00533 [L858R]; test: Residual activity of EGFR L858R mutant at 10 uM by microplate scintillation counting
[7] = molecular target: Receptor tyrosine-protein kinase erbB-4 (Homo sapiens) (UniProt Q15303); test: Residual activity of ERBB4 at 1 uM by microplate scintillation counting
Chain of Receptor tyrosine-protein kinase erbB-4 (Homo sapiens) (Q15303 whole entry): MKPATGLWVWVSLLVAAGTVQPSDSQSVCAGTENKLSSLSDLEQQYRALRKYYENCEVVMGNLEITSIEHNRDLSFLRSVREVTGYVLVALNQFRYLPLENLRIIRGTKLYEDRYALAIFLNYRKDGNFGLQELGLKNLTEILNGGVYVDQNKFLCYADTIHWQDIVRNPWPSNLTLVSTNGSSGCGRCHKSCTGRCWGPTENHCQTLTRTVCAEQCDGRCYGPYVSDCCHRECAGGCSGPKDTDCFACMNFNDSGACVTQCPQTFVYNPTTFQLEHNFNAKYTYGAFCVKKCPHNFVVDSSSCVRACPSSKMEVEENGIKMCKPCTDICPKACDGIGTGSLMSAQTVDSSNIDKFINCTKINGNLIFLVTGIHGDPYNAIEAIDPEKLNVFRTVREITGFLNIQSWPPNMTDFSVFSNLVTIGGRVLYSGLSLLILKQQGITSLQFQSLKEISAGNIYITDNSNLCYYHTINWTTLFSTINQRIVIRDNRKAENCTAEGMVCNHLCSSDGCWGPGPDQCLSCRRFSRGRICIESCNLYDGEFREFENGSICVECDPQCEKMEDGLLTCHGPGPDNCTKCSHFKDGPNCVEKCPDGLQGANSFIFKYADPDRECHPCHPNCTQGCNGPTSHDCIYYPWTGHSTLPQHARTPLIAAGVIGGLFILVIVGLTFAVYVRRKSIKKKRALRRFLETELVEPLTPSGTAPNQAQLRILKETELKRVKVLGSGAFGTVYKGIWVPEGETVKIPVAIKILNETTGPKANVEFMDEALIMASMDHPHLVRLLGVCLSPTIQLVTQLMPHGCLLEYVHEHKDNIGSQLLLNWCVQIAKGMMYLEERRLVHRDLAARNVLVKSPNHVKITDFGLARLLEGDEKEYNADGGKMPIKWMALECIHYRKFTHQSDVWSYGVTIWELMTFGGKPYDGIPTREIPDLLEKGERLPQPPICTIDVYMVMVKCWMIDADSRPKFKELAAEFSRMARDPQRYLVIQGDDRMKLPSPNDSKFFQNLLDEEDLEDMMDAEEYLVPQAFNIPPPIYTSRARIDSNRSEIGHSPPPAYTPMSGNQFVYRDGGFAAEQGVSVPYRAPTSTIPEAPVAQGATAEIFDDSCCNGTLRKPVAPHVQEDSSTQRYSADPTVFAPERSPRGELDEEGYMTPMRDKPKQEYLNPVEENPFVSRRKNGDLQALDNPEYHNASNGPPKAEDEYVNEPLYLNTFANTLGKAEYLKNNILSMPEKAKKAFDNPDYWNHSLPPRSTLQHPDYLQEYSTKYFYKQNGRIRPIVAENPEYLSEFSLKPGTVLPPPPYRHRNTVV

[8] = test system: Serine/threonine-protein kinase B-raf (Homo sapiens), P15056 [V600E]; test: Residual activity of B-RAF V600E mutant at 1 uM by microplate scintillation counting
[9] = molecular target: Calcium/calmodulin-dependent protein kinase type II subunit alpha (Homo sapiens) (UniProt Q9UQM7); test: Residual activity of CAMK2A at 0.1 uM by microplate scintillation counting
Chain of Calcium/calmodulin-dependent protein kinase type II subunit alpha (Homo sapiens) (Q9UQM7 whole entry): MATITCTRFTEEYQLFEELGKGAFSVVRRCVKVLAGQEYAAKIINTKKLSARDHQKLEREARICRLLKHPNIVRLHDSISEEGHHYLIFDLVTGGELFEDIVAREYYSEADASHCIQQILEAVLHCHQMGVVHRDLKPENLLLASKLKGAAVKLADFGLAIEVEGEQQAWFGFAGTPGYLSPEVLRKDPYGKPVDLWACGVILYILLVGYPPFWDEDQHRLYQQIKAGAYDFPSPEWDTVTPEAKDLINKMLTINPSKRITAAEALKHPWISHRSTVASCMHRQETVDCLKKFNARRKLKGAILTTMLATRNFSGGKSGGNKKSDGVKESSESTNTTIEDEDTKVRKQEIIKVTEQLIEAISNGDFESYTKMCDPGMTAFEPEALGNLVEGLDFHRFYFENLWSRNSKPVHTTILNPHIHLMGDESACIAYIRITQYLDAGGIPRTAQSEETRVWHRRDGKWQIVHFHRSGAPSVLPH

[10] = molecular target: CDK1/Cyclin E (Homo sapiens) (UniProt P06493+P24864); test: Residual activity of CDK1/Cyclin E at 10 uM by microplate scintillation counting; assay type: protein-complex assay
[11] = molecular target: G protein-coupled receptor kinase 6 (Homo sapiens) (UniProt P43250); test: Residual activity of GRK6 at 1 uM by microplate scintillation counting
Chain of G protein-coupled receptor kinase 6 (Homo sapiens) (P43250 whole entry, looked up): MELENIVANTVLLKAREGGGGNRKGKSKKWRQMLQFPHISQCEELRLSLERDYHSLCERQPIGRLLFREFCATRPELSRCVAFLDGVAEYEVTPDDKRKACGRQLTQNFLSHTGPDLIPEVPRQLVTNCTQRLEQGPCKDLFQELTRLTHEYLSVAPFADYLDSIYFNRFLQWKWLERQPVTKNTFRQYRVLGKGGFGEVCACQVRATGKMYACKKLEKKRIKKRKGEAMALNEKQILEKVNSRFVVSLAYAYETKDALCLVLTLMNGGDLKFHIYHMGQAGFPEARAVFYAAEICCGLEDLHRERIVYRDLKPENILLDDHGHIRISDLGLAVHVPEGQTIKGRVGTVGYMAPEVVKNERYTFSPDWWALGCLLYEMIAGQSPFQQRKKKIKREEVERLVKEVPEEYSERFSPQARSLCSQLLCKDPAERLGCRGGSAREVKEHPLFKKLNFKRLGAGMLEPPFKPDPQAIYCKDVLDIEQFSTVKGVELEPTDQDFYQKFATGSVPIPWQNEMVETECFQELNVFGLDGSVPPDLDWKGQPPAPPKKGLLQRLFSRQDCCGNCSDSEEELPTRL

[12] = molecular target: Platelet-derived growth factor receptor beta (Homo sapiens, UniProt P09619); test: Inhibition of PDGFRbeta by microplate scintillation counting
Chain of Platelet-derived growth factor receptor beta (P09619 whole entry): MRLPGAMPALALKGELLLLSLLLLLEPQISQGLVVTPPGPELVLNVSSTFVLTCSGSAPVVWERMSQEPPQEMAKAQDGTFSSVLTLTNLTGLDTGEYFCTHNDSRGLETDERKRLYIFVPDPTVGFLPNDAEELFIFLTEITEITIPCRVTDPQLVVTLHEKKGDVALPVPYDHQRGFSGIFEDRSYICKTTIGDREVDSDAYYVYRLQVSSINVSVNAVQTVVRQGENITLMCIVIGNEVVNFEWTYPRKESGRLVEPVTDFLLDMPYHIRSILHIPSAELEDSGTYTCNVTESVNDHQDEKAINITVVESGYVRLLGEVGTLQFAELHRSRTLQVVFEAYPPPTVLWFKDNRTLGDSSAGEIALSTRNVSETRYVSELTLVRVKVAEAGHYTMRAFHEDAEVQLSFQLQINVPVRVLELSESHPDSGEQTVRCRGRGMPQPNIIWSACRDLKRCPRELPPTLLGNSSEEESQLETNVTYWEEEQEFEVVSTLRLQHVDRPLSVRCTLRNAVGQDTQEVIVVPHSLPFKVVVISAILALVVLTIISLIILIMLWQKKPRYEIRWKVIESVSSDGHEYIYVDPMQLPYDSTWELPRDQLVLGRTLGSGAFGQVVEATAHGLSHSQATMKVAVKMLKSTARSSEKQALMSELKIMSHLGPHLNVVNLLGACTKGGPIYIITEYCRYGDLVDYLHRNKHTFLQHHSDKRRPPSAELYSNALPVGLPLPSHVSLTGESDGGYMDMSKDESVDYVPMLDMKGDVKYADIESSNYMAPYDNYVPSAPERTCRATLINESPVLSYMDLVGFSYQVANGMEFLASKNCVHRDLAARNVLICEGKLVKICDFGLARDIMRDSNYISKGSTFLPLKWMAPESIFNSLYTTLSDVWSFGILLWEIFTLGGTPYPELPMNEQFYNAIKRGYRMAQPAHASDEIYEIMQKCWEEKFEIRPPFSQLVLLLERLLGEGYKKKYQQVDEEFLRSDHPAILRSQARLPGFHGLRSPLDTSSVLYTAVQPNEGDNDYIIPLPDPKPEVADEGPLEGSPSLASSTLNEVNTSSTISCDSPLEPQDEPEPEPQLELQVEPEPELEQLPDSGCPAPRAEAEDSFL
In short: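 Substrates: tetra(LRRWSLG) for Aurora A/B; poly(Ala,Glu,Lys,Tyr)6:2:5:1 for PDGFRβ; poly(Glu,Tyr)4:1 for TIE2 and VEGFR2. Stopped with 2% H3PO4.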

Row | residual activity [1] | residual activity [2] | residual activity [3] | residual activity [4] | residual activity [5] | residual activity [6] | residual activity [7] | residual activity [8] | residual activity [9] | residual activity [10] | residual activity [11] | IC50 [12] | SMILES
1 | 103% | 101% | 84% | 110% | 18% | 46% | 109% | 83% | 85% | 93% | 90% | 7.7 µM | COc1cc2c(Oc3ccc(-c4nc5ccccc5s4)cc3)ncnc2cc1OCCCN1CCCC1
2 | 95% | 96% | 102% | 135% | 23% | 22% | 99% | 86% | 80% | 108% | 80% | 3.5 µM | COc1cc2c(Oc3ccc(-c4nc5ccccc5s4)cc3)ncnc2cc1OCCCN1CCN(C)CC1
3 | 94% | 96% | 100% | 125% | 18% | 24% | 103% | 79% | 91% | 107% | 93% | 6.1 µM | COc1cc2c(Oc3ccc(-c4nc5ccccc5s4)cc3F)ncnc2cc1OCCCN1CCN(C)CC1
